Type in all cases: functional, cell-based
For one assay, the system named is A549. The experiment in a line: Cytotoxicity against human A549 cells assessed as growth inhibition after 48 hrs by SRB assay. As to conditions: A549, 48 h. In short, it runs like this:
(§1)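 Sulforhodamine B (SRB) read-out of antiproliferative effect. IC50 is the concentration giving 50% reduction relative to untreated cells, determined separately for each cell line.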

The test system of the next assay is KB. The experiment in a line: Cytotoxicity against human KB cells assessed as growth inhibition after 48 hrs by SRB assay. In short, it runs like this:
as §1

Assay [1] in a line: Cytotoxicity against human KBVIN cells assessed as growth inhibition after 48 hrs by SRB assay. In short, it runs like this: as §1
In the next assay the test system is MDA-MB-231. Briefly: Cytotoxicity against human MDA-MB-231 cells assessed as growth inhibition after 48 hrs by SRB assay. As to conditions: MDA-MB-231, 48 h. In short, it runs like this: as §1
For a further assay, the system named is MCF7. The experiment in a line: Cytotoxicity against human MCF7 cells assessed as growth inhibition after 48 hrs by SRB assay. As to conditions: MCF7, 48 h.

The structures appear in SMILES notation.

Take `COc1c2c(c(CCC(C)C)c(O)c1C(C)=O)OC(C)(C)C(O)C2` (stereo not drawn): the IC50 with A549 was 19.9 µM; in the assay with KB it was 20.4 µM; in assay [1], 16.2 µM; with MDA-MB-231, 22.6 µM; with MCF7, 19.4 µM.

For `COc1c(CC=C(C)C)c2c(c(O)c1C(C)=O)CC(O)C(C)(C)O2` (stereo not drawn), the half-inhibitory concentration (IC50) with A549 is > 40 µM; in the assay with KB it was 38.5 µM; in assay [1] it was 39.7 µM; in the assay with MDA-MB-231, > 40 µM; with MCF7 it was > 40 µM.

For `COc1c2c(c(CC=C(C)C)c(O)c1C(C)=O)OC(C(C)(C)O)C2` (stereo not drawn), the IC50 (in the assay with A549; in the assay with KB; in assay [1]; in the assay on MDA-MB-231; in the assay on MCF7) was > 40 µM throughout.

With `COc1c2c(c(CC=C(C)C)c(O)c1C(C)=O)OC(C)(C)C(O)C2` (stereo not drawn), the IC50 is 26.6 µM in the assay with A549; 25.6 µM in the assay on KB; 19.2 µM in assay [1]; > 40 µM in the assay with MDA-MB-231; 30.8 µM with MCF7.

For the molecule `CC(=O)O[C@H]1C(=O)[C@@]2(C)[C@H]([C@H](OC(=O)c3ccccc3)[C@]3(O)C[C@H](OC(=O)[C@H](O)[C@@H](NC(=O)c4ccccc4)c4ccccc4)C(C)=C1C3(C)C)[C@]1(OC(C)=O)CO[C@@H]1C[C@@H]2O` [PACLITAXEL], the IC50 is 0.00099 µM in the assay on A549, 0.0008 µM with KB and 1.9 µM in assay [1].

For `COc1c(CC=C(C)C)c2c(c(O)c1C(C)=O)CC(C(C)(C)O)O2` (stereo not drawn), the concentration for half-maximal inhibition (IC50) (with A549; in the assay with KB; in assay [1]; in the assay on MDA-MB-231; in the assay on MCF7) was > 40 µM each time.

As to `COc1c(CC=C(C)C)c(O)c2c(c1C(C)=O)OC(C)(C)C(O)C2` (stereo not drawn), the IC50 (in the assay on A549; in the assay on KB; in assay [1]; in the assay on MDA-MB-231; in the assay on MCF7) was > 40 µM in each case.

These data come from ChEMBL document CHEMBL4002556, “Acetophenone Monomers from Acronychia trifoliolata” (J Nat Prod, 2016).
